ChEMBL document CHEMBL1129567, “Structure-based design of novel, urea-containing FKBP12 inhibitors” (J Med Chem, 1996)

Target: Peptidyl-prolyl cis-trans isomerase FKBP1A (Homo sapiens, UniProt P62942)
Assay: Apparent inhibition constant of Wild-type human recombinant FK506 binding protein 12
Details: read-out: Ki app
Procedure, shortened: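 Wild-type human recombinant FKBP12 (E. coli-expressed, purified), 90 nM, chymotrypsin-coupled continuous spectrophotometric cis-trans isomerase assay with 100 µM cis succinyl-Ala-Leu-Pro-Phe-p-nitroanilide (stock in trifluoroethanol/240 mM LiCl) at 10 or 15 °C. Buffer: 50 mM HEPES pH 8.0, 100 mM NaCl, 100 µM 2-mercaptoethanol, 1% DMSO, 6 mg/mL chymotrypsin. Read for 5 min. Fit to competitive tight-binding equation corrected for uncatalyzed isomerization.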

Chain of Peptidyl-prolyl cis-trans isomerase FKBP1A (P62942 whole entry): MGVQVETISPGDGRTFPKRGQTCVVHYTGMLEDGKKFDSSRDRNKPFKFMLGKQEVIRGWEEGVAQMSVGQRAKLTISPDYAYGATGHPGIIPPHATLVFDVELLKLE

Ki [nM] | Compound
67000 | COC(=O)[C@@H]1CCC[C@H]2CCN(Cc3ccccc3)C(=O)N21
790 | CC(C)(C)CNC(=O)N1CCCC[C@H]1C(=O)OCc1ccccc1
550 | CC1(CNC(=O)N2CCCC[C@H]2C(=O)OCc2ccccc2)CCCCC1
24000 | CCCN1CC[C@@H]2CCC[C@@H](C(=O)OCc3ccccc3)N2C1=O
83000 | CCCN1CC[C@@H]2CCC[C@@H](C(=O)OC)N2C1=O
8400 | CC(C)(CO)CNC(=O)N1CCCC[C@H]1C(=O)OCc1ccccc1
7200 | C=C(C)CNC(=O)N1CCCC[C@H]1C(=O)OCc1ccccc1
6500 | O=C(OCc1ccccc1)[C@@H]1CCCCN1C(=O)NCc1ccccc1
14000 | O=C(OCc1ccccc1)[C@@H]1CCC[C@H]2CCN(Cc3ccccc3)C(=O)N21
570 | CC1(CNC(=O)N2CCCC[C@H]2C(=O)OCc2ccccc2)CCCC1

Continued, molecule first:

Compound | Ki [nM]
CC1(CNC(=O)N2CCCC[C@H]2C(=O)OCc2cccc(Oc3ccccc3)c2)CCCCC1 | 200
CC(C)(C)CNC(=O)N1CCCC[C@H]1C(=O)OCc1cccc(Oc2ccccc2)c1 | 220
COc1cccc(CCCOC(=O)[C@@H]2CCCCN2C(=O)NCC(C)(C)C)c1 | 370
CC(C)(C)CNC(=O)N1CCCC[C@H]1C(=O)O[C@H](CCc1ccccc1)c1ccccc1 | 350
CC(C)(C)CNC(=O)N1CCCC[C@H]1C(=O)OCCCCc1ccccc1 | 150
CC1(CNC(=O)N2CCCC[C@H]2C(=O)OCCCCc2ccccc2)CCCCC1 | 120
COc1cc(CCCOC(=O)[C@@H]2CCCCN2C(=O)NCC(C)(C)C)cc(OC)c1OC | 390
